{"data": "Experimental data of several laboratories", "target": "MAP kinase-interacting serine/threonine-protein kinase 1 (MKNK1, Homo sapiens, UniProt Q9BUB5)", "note": "Compare with care: the assays were run in different laboratories."}
{"SMILES": "COc1ncccc1-c1cnn2ccc(N3CCN(C(=O)OC(C)C)CC3)nc12", "test": "binding, competition with immobilised ligand", "conditions": "1 µM", "quantity": "remaining binding", "result": "100%"}
{"SMILES": "Cn1cncc1[C@](O)(COc1ccc(C#N)cc1-c1ccc(OC(F)(F)F)cc1)c1ccc(C#N)cc1", "test": "cell-free assay, competition with immobilised ligand", "conditions": "1 µM", "quantity": "remaining binding", "result": "68%"}
{"SMILES": "COc1cc(Nc2ncc(F)c(Nc3ccc4c(n3)NC(=O)C(C)(C)O4)n2)cc(OC)c1OC", "test": "binding, competition with immobilised ligand", "conditions": "10 µM", "quantity": "inhibition", "result": "9%"}
{"SMILES": "N#CC1(c2ccccn2)CCN(Cc2cc(C(=O)O)c(=O)n3ccccc23)CC1", "test": "cell-free assay, competition with immobilised ligand", "conditions": "1 µM", "quantity": "remaining binding", "result": "85%"}
{"SMILES": "CC(C)(C)c1cc(C=C(C#N)C#N)cc(Br)c1O", "test": "enzyme activity, inhibitor", "conditions": "0.5 µM", "quantity": "remaining activity", "result": "95.9%"}
{"SMILES": "Cc1nn(C)cc1-c1nc2c(N3CCN(Cc4ccc(Cl)cc4)CC3)c(Cl)cnc2[nH]1", "test": "binding, competition with immobilised ligand", "conditions": "1 µM", "quantity": "remaining binding", "result": "100%"}
{"SMILES": "O=c1[nH]c2ccccc2n1C1CCN(Cc2ccc(-c3[nH]c4cc5ncnc5cc4nc3-c3ccccc3)cc2)CC1", "test": "cell-free assay", "conditions": "0.5 µM", "quantity": "remaining signal", "result": "104%"}
{"SMILES": "Nc1ncc(-c2nc(N3CCOCC3)nc(N3CCOCC3)n2)c(C(F)F)n1", "test": "binding, competition with immobilised ligand", "conditions": "10 µM", "quantity": "remaining binding", "result": "45%"}
